Measured values from publication PMC4301073 (ACS Chemical Biology, 2014).
Converted amounts (≈) assume the structure as drawn.

Tests used:
HK853 [1] = target: T1, HK853 (Thermotoga maritima, UniProt Q9WZV7); test: Control FP competition; type: binding
T1 sequence (Q9WZV7 232-489): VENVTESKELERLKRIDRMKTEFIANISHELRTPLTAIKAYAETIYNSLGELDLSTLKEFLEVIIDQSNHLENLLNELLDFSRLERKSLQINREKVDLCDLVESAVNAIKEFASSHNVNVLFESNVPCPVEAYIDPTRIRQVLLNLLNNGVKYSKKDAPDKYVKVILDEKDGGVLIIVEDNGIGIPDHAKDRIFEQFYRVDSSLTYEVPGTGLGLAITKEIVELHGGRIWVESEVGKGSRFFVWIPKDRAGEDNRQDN
Outline: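 Competition format: 25 μM HK853 plus 10 nM ADP-BODIPY probe with 0–1000 μM competing nucleotide and 5% (v/v) DMSO, in 50 mM Tris-HCl pH 7.8, 200 mM KCl, 5 mM MgCl2. Incubation and FP read as for binding, in triplicate. FP plotted against log molar competitor; IC50 from four-parameter logistic fit.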

four HK proteins = settings: cited from earlier work
HK853 [2] = target: T1, HK853; test: Inhibition of HK853 autophosphorylation activity; type: biochemical
VicK = target: T2, VicK (Streptococcus pneumoniae, UniProt Q8DPL8); test: Inhibition of VicK activity; type: biochemical
T2 sequence (Q8DPL8 36-449 limits assumed): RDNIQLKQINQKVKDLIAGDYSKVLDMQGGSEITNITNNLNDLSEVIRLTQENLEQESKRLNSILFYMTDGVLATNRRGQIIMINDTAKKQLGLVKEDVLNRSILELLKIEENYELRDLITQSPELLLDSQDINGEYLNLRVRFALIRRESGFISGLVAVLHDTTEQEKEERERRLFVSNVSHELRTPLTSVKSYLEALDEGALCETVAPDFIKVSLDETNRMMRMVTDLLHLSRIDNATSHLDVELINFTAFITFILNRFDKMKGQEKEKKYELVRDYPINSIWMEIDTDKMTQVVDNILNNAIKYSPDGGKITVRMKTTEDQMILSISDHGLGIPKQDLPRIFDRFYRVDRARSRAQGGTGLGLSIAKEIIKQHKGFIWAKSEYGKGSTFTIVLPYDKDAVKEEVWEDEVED
Outline: (§1)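 Enzyme (VicK 2 μM; for CheA, 2 μM CheA plus 6 μM CheW) preincubated with test compound 30 min RT, then radioactive ATP mix added. Final: 3 μM ATP [γ-33P] (20 Ci mmol–1), 5% DMSO, 0.1% Triton X-100 in reaction buffer, pH 7.8. Reacted 30 min RT, quenched in SDS loading buffer, run on SDS-PAGE. Radioactive band density normalised to no-inhibitor control; IC50 from four-parameter logistic fit.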

CheA = target: T3, CheA (Escherichia coli, UniProt P07363); test: Inhibition of CheA activity; type: biochemical
T3 sequence (P07363 1-654): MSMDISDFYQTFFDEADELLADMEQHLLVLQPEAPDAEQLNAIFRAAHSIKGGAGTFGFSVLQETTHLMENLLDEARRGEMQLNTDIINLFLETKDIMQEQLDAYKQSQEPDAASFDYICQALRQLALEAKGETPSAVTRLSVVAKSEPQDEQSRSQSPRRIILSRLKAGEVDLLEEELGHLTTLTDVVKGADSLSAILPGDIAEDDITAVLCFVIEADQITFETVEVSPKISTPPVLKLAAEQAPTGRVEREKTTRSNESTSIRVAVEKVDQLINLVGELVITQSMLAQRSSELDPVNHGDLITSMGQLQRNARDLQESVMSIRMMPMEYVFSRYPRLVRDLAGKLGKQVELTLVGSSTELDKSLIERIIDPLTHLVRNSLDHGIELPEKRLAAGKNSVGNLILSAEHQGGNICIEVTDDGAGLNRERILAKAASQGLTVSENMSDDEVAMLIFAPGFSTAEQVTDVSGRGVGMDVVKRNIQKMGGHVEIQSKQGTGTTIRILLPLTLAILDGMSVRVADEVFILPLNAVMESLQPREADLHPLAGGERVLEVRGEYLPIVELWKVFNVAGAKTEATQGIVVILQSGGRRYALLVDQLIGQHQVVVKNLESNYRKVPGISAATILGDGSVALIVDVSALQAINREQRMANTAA
Outline: as §1

E. coli DC2 = test: Broth microdilution antimicrobial testing; type: cell-based, Escherichia coli; settings: for MIC: Escherichia coli, DC2, 20 h, read-out: MIC values E. coli DC2
Outline: (§2)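 Serial dilutions in Mueller-Hinton Broth 2, inoculated at 5 × 10^5 cfu/mL; wells ≤5% DMSO. Growth, sterility, DMSO and known-antibiotic controls included; inoculum count checked by plating on MHB 2 agar. Incubated 20 h at 37 °C. MIC taken as lowest concentration with no growth visible to unaided eye.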

B. subtilis 3610 = test: Broth microdilution antimicrobial testing; type: cell-based, Bacillus subtilis; settings: for MIC: Bacillus subtilis, 3610, 20 h, read-out: MIC values B. subtilis 3610; for MIC values B. subtilis 3610: n = 2
Outline: as §2

Vero 76 cells = test: Cytotoxicity testing; type: cell-based, African green monkey; settings: DMSO control, n = 2
HK853 [3] = target: T1, HK853; test: High-throughput primary FP screen for displacement of ADP-BODIPY; type: binding; settings: 20 μM compound
PhoQ = settings: cited from earlier work

Nc1ncnc2c1ncn2[C@@H]1O[C@H](COP(=O)(O)OP(=O)(O)OP(=O)(O)O)[C@@H](O)[C@H]1O [ATP (2), adenosine triphosphate]
IC50 (HK853 [1]): 23 ± 1.1 µM

N#Cc1c(N)nc2sc(C(=O)Nc3ccc(Br)cc3)c(N)c2c1-c1ccccc1 [TEP, 3,6-diamino-5-cyano-4-phenylthieno[2,3-b]pyridine-2-carboxylic acid (4-bromo-phenyl)-amide]
IC50 values (four HK proteins): low micromolar range

Nc1ncnc2nc[nH]c12 [adenine (10), adenine]
IC50 (HK853 [2]): 463 µM

Nc1ncnc2c1ncn2[C@@H]1O[C@H](COP(=O)(O)OP(=O)(O)O)[C@@H](O)[C@H]1O [ADP (3), adenosine diphosphate]
IC50 (HK853 [1]): 27.7 ± 0.9 µM | IC50 (HK853 [2]): 2.57 µM | increased potency over AMP (9) (HK853 [2]; from Table 1 IC50 values of HK inhibition): more than 300 fold | IC50 (VicK): 4.81 µM | IC50 (CheA): 21.5 µM

Nc1nc2ccc(OC(F)(F)F)cc2s1 [Compound 12, riluzole]
MIC (E. coli DC2): 128 µg/mL (≈ 547 µM) | IC50 (VicK): 618 µM | IC50 (CheA): 1340 µM | MIC (B. subtilis 3610): 293 µg/mL (≈ 1250 µM)

C[S+](C)[O-] [DMSO, dimethyl sulfoxide]
MIC values E. coli DC2 (E. coli DC2; DMSO control, n = 2): 10–20% (v/v) | MIC values B. subtilis 3610 (B. subtilis 3610; DMSO control): 20% (v/v) | CC50 Vero 76 Cells (Vero 76 cells): >0.5% (v/v)

O=c1c(-c2ccc(O)cc2)coc2cc(O)cc(O)c12 [Genistein, genistein]
inhibition of HK853 activity in follow-up assays (HK853 [2]; Supporting Information Table 1, n=1): slight inhibition

CC1(C)S[C@@H]2[C@H](NC(=O)[C@H](N)c3ccccc3)C(=O)N2[C@H]1C(=O)O [ampicillin]
MIC (E. coli DC2): 0.25 µg/mL (≈ 0.715 µM)

O=c1cc(-c2ccc(O)c(O)c2)oc2cc(O)cc(O)c12 [Compound 15, luteolin]
MIC (E. coli DC2): 8 µg/mL (≈ 27.9 µM) | IC50 (HK853 [2]): 15.1 µM | IC50 (VicK): 216 µM | MIC (B. subtilis 3610): > 128 µg/mL

C[C@@H]1C[C@H]2O[C@@H]2/C=C\C=C\C(=O)Cc2c(Cl)c(O)cc(O)c2C(=O)O1 [radicicol]
displacement of ADP-BODIPY (1) in primary screening (HTS) (HK853 [3]): failed to displace ADP-BODIPY (1) | difference in selectivity between Hsp90 and PhoQ (PhoQ): > 30 fold

O=C(N[C@H](CO)[C@H](O)c1ccc([N+](=O)[O-])cc1)C(Cl)Cl [chloramphenicol]
MIC (E. coli DC2): 0.5 to 1 µg/mL (≈ 1.55 to 3.09 µM) | MIC (B. subtilis 3610): 2 to 4 µg/mL (≈ 6.19 to 12.4 µM)

C=CCNC1=C2C[C@@H](C)C[C@H](OC)[C@H](O)[C@@H](C)/C=C(\C)[C@H](OC(N)=O)[C@@H](OC)/C=C\C=C(/C)C(=O)NC(=CC1=O)C2=O [17-AAG]
displacement of ADP-BODIPY (1) in primary screening (HTS) (HK853 [3]): failed to displace ADP-BODIPY (1)

penicillin
MIC values B. subtilis 3610 (B. subtilis 3610; 20 h at 37 °C, lowest concentration that inhibited visible growth): ≤0.06–0.5 μg mL^–1

CN[C@H](CC(C)C)C(=O)N[C@H]1C(=O)N[C@@H](CC(N)=O)C(=O)N[C@H]2C(=O)N[C@H]3C(=O)N[C@H](C(=O)N[C@H](C(=O)O)c4cc(O)cc(O)c4-c4cc3ccc4O)[C@H](O)c3ccc(c(Cl)c3)Oc3cc2cc(c3O[C@@H]2O[C@H](CO)[C@@H](O)[C@H](O)[C@H]2O[C@H]2C[C@](C)(N)[C@H](O)[C@H](C)O2)Oc2ccc(cc2Cl)[C@H]1O [vancomycin]
MIC (B. subtilis 3610): 0.5 µg/mL (≈ 0.345 µM)

COC1=C2C[C@@H](C)C[C@H](OC)[C@H](O)[C@@H](C)/C=C(\C)[C@H](OC(N)=O)[C@@H](OC)/C=C\C=C(/C)C(=O)NC(=CC1=O)C2=O [geldanamyin]
displacement of ADP-BODIPY (1) in primary screening (HTS) (HK853 [3]): failed to displace ADP-BODIPY (1)
